High-throughput results deposited in PubChem BioAssay by Johns Hopkins Ion Channel Center.
KCNQ1 block = human KCNQ1 channel inhibition; B-score at 10 µM; 310,000 tested, 1.3% active; CHO-K1 KCNQ1, FluxOR thallium flux fluorescence; hits give high values;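 active = compounds whose thallium flux B-score, printed positive for inhibition, exceeds three library SD while starting fluorescence stays within three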;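 note: channel opened by potassium depolarization with thallium stimulus after 20 min compound exposure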
hERG rescue = hERG (human) protection from proarrhythmic block | CHO-hERG, FluxOR thallium flux, dofetilide IC70 present | activation (rescue from dofetilide block), less the hit threshold, % at 10 µM | AID 1511 | 310,000 tested, 0.51% active;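 active = activation above the mean of controls blocked by dofetilide plus 5 SD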;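 note: thallium influx through hERG after potassium depolarization seen as dye fluorescence rise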
KCNK3 inh = human KCNK3 channel inhibition, primary screen. O14649. CHO-KCNK3 thallium flux, FluxOR fluorescence; hits give low values. B-score at 10 µM. 340,000 tested, 0.84% active;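 active = B-score under library mean minus 4 SD, starting fluorescence ratio at most library mean plus 5 SD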;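 note: more negative B-score means stronger inhibition of thallium flux through KCNK3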
Kir21 block = inhibitors of mouse Kir2.1 inward-rectifier potassium channel | B-score at 10 µM | HEK293-Kir2.1, FluxOR thallium flux fluorescence; hits give low values | AID 1672 | 310,000 tested, 0.85% active | P35561;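 active = fluorescence ratio B-score at or below minus 3 SD of library scores, with starting-brightness B-score within 2 SD, cut at about -4.2 in these data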;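 note: channel flux triggered by added potassium and thallium sulfate stimulus; B-score of peak minus minimum fluorescence over baseline after thallium stimulus; more negative B-score means stronger Kir2.1 block with less thallium influx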
KCNQ1 pot = potentiators or activators of human KCNQ1 potassium channel | CHO-K1 KCNQ1, thallium flux FluxOR fluorescence; hits give high values | B-score at 10 µM | 310,000 tested, 0.35% active | AID 2648;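 active = fluorescence ratio B-score, a plate-corrected score, at least three library SD, with initial intensity B-score within 5 SD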
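assay system = CHO-K1 cells stably expressing KCNQ1 | medium = assay buffer, equal DMSO in all wells | timing = 37 °C overnight plating, 90-min dark dye load, 20-min compound pretreatment | measured by = kinetic FluxOR thallium fluorescence, 10-s 1-Hz baseline, 110-s post-stimulus read | measure = fluorescence change relative to baseline, converted to B score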
KCNK9 block = inhibitors of human KCNK9 two-pore domain potassium channel; B-score at 10 µM; Q9NPC2; HEK293 KCNK9, FluxOR thallium flux fluorescence; hits give low values; 310,000 tested, 1.2% active;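 active = ratio B-score over 3 SD below the library mean, with starting fluorescence within 5 SD of its mean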;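 note: negative B-score means less thallium flux so channel inhibition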
Target sequence (Q9NPC2 whole entry, looked up, the tested form may be a part): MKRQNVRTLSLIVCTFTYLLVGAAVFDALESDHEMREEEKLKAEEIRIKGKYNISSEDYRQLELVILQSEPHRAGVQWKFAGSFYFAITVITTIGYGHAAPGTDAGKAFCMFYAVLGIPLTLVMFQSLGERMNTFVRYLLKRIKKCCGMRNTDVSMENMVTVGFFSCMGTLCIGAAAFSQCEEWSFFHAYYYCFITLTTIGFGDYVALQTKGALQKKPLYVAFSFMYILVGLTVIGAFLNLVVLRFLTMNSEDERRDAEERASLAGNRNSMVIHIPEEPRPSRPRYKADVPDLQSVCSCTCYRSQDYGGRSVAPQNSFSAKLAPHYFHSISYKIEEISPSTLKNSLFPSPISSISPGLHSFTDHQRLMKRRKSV
KCNK3 confirm = human KCNK3 channel inhibition, confirmation assay; shares compounds with KCNK3 inh; CHO-KCNK3 thallium flux, FluxOR fluorescence; 0% buffer, 100% carvedilol maximal block; ratio percent of control, % at 10 µM; 2,400 tested, 99% active; AID 651638;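 active = ratio percent of control, averaged over triplicates, above buffer control mean plus 5 SD, cut at about 64% in these data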;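 note: ratio is the fluorescence rise from min to max over baseline after thallium stimulus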
KCNK3 noninduced = KCNK3 inhibitor counter-screen hit in non-induced cells. shares compounds with KCNK3 inh. non-induced KCNK3 parental cells, FluxOR thallium flux; hits give low values. thallium flux ratio (lower = more inhibition) at 10 µM. 2,400 tested, 40% active. AID 651747;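 active = thallium flux ratio, averaged over three wells, more than 5 SD below the buffer control mean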;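 note: host cells are CHO cells without KCNK3 induction; ratio is peak minus trough fluorescence over baseline then normalized to buffer controls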
Active calls of the source: *. Hits are enriched below; roughly 3.7% of the tested compounds scored in any of these assays.

Screening Cc1ccc(-c2csc3ncnc(N4CCc5ccccc5C4)c23)cc1 returned KCNQ1 block inactive, hERG rescue -13, KCNK3 inh inactive, Kir21 block -0.8, KCNQ1 pot inactive and KCNK9 block inactive.
COc1cc(NC(=S)N2CCN(CCO)CC2)cc(OC)c1 was read as KCNQ1 block inactive, hERG rescue -1, KCNK3 inh inactive, Kir21 block 0.42, KCNQ1 pot inactive and KCNK9 block inactive.
Cc1ccc(C(=O)/C=C/c2ccc(-c3ccc(C)cc3)o2)cc1 was read as KCNQ1 block inactive, hERG rescue -8, KCNK3 inh inactive, Kir21 block 0.01, KCNQ1 pot inactive and KCNK9 block inactive.
`COc1ccc(Cl)c2sc(N3CCN(C(=O)c4ccco4)CC3)nc12` gave KCNQ1 block inactive, hERG rescue -18, KCNK3 inh -10*, Kir21 block 0.54, KCNQ1 pot inactive, KCNK9 block inactive, KCNK3 confirm 86* and KCNK3 noninduced inactive.
`COc1ccc(/C(C)=N/NC(=O)c2ccccc2OCc2ccccc2)c(OC)c1` gave KCNQ1 block inactive, hERG rescue -3, KCNK3 inh inactive, Kir21 block 1.3, KCNQ1 pot inactive and KCNK9 block inactive.
Cc1sc2nc(SCc3ccccc3)n(Cc3ccco3)c(=O)c2c1C was read as KCNQ1 block inactive, hERG rescue -7, KCNK3 inh inactive, Kir21 block -0.65, KCNQ1 pot inactive and KCNK9 block inactive.
CC(=O)c1cn(CCOc2ccc(F)cc2)c2ccccc12 was read as KCNQ1 block inactive, hERG rescue -7, KCNK3 inh -9*, Kir21 block -2.4, KCNQ1 pot inactive, KCNK9 block inactive, KCNK3 confirm 104* and KCNK3 noninduced inactive.
For CC1CCCCC12NC(=O)N(CC(=O)N1CCc3ccccc3C1)C2=O (stereo not drawn) the results were KCNK3 inh inactive.
Screening CC1(C)CC2CC(C)(CN2/C=N/c2sc3c(c2C#N)CC(C)(C)NC3(C)C)C1 (stereo not drawn) returned KCNQ1 block inactive, hERG rescue -10, KCNK3 inh inactive, Kir21 block 0.39, KCNQ1 pot inactive and KCNK9 block inactive.
`CCN(CC(=O)Nc1cccc(C#N)c1)CC(=O)Nc1cccc(OC)c1` gave KCNQ1 block inactive, hERG rescue -17, KCNK3 inh -9.7*, Kir21 block -2.4, KCNQ1 pot inactive, KCNK9 block inactive, KCNK3 confirm 90* and KCNK3 noninduced inactive.
Cc1onc(-c2ccccc2)c1-c1csc(COc2ccccc2)n1 was read as KCNQ1 block inactive, hERG rescue -12, KCNK3 inh -12*, Kir21 block 1.1, KCNQ1 pot inactive, KCNK9 block -7.8*, KCNK3 confirm 96* and KCNK3 noninduced 0.14*.
Screening Cc1cccc2cc(CN(Cc3ccco3)C(=O)c3ccncc3)c(=O)[nH]c12 returned KCNQ1 block inactive, hERG rescue -16, KCNK3 inh -22*, Kir21 block 2.2, KCNQ1 pot inactive, KCNK9 block inactive, KCNK3 confirm 63* and KCNK3 noninduced inactive.
For COc1ccc(C(=O)c2cnc3ccccc3c2-c2ccccc2)cc1 the results were KCNQ1 block inactive, hERG rescue -9, KCNK3 inh -9.2*, Kir21 block 0.17, KCNQ1 pot inactive, KCNK9 block inactive, KCNK3 confirm 112* and KCNK3 noninduced inactive.
Cc1cc(C)c2nc(-c3cccnc3)cc(C(=O)NC(C)c3cnn(C)c3C)c2c1 (stereo not drawn) was read as KCNQ1 block inactive, hERG rescue -18, KCNK3 inh -9.2*, Kir21 block -2.6, KCNQ1 pot inactive, KCNK9 block inactive, KCNK3 confirm 111* and KCNK3 noninduced 0.16*.
CCOC(=O)c1ccccc1NC(=O)C1CSC2(C)CCC(=O)N12 (stereo not drawn) was read as KCNQ1 block inactive, hERG rescue -13, KCNK3 inh inactive, Kir21 block -1.2, KCNQ1 pot inactive and KCNK9 block inactive.
`O=[N+]([O-])c1ccc(/C=C2\CCC(C3=CCCC3)=C2N2CCOCC2)cc1` gave KCNQ1 block inactive, hERG rescue -15, KCNK3 inh inactive, Kir21 block -1.9, KCNQ1 pot inactive and KCNK9 block inactive.
Screening O=c1c2ccccc2nc(SCc2nnc(-c3ccccc3Br)o2)n1-c1ccccc1 returned KCNQ1 block inactive, hERG rescue -7, KCNK3 inh -12*, Kir21 block 1.3, KCNQ1 pot inactive, KCNK9 block -6.9*, KCNK3 confirm 117* and KCNK3 noninduced inactive.
`CCn1c(SCC(=O)NCc2ccccc2)nnc1C(CO)NC(=O)c1ccccc1` (stereo not drawn) gave KCNQ1 block inactive, hERG rescue -9, KCNK3 inh inactive, Kir21 block -1, KCNQ1 pot inactive and KCNK9 block inactive.
`Cc1ccccc1C(=O)N1CCN(CCNC(=O)C(=O)Nc2ccc(Br)cc2)CC1` gave KCNQ1 block inactive, hERG rescue -7, KCNK3 inh inactive, Kir21 block 2.3, KCNQ1 pot inactive and KCNK9 block inactive.
CC1(C)CCC(=O)N2CC[C@H]3c4cc5ccccc5nc4C[C@@H]1[C@H]32 was read as KCNK3 inh inactive.
For O=C1CCCc2c1oc1c2CCCC1 the results were KCNK3 inh inactive.
`CCOc1ccccc1OCCCC(=O)Nc1cccc(-n2cnnn2)c1C` gave KCNK3 inh inactive.
O=C(Cc1ccccc1)Nc1cccc(-c2nc3ncccc3o2)c1 was read as KCNQ1 block inactive, hERG rescue -2, KCNK3 inh -10*, Kir21 block -1.5, KCNQ1 pot inactive, KCNK9 block inactive, KCNK3 confirm 64* and KCNK3 noninduced inactive.
For COc1cc(NC(=O)CN2C(=O)COc3ccc(S(=O)(=O)N4CCCCC4)cc32)cc(OC)c1 the results were KCNQ1 block inactive, hERG rescue -10, KCNK3 inh -8.8*, Kir21 block -0.97, KCNQ1 pot inactive, KCNK9 block inactive, KCNK3 confirm 113* and KCNK3 noninduced inactive.
